According to ChEMBL document CHEMBL1275526, “Differential azole antifungal efficacies contrasted using a Saccharomyces cerevisiae strain humanized for sterol 14 alpha-demethylase at the homologous locus” (2008):
≈ marks a conversion by molar mass, not a printed value.

Key:
Format in all cases: functional
Saccharomyces cerevisiae [1] = assay: Antifungal activity against Saccharomyces cerevisiae BY4741 assessed as growth rate at 0.5 ug/ml (reference value: 0.144%)
Saccharomyces cerevisiae [2] = assay: Antifungal activity against Saccharomyces cerevisiae BY4741 harboring human CYP51 assessed as growth rate at 2 ug/ml (reference value: 0.157%); settings: at 2 µg/mL
Saccharomyces cerevisiae [3] = assay: Antifungal activity against Saccharomyces cerevisiae BY4741 assessed as growth rate at 1 ug/ml (reference value: 0.144%)
Saccharomyces cerevisiae [4] = assay: Antifungal activity against wild-type Saccharomyces cerevisiae BY4741 by broth microdilution method
Outline: (§1)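 Adapted CLSI M-27A broth microdilution for S. cerevisiae, run in triplicate. Overnight cultures were diluted in YM, pH 7.0, to 2.5 x 10^3 cells/ml, with drug diluted in YM over 0 to 16 or 0 to 128 µg/ml depending on azole. Plates were incubated 48 h at 30°C. MIC was the concentration giving 80% growth inhibition.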

Saccharomyces cerevisiae [5] = assay: Antifungal activity against Saccharomyces cerevisiae BY4741 assessed as growth rate at 2 ug/ml (reference value: 0.144%)
Saccharomyces cerevisiae [6] = assay: Antifungal activity against Saccharomyces cerevisiae BY4741 harboring human CYP51 assessed as growth rate at 0.5 ug/ml (reference value: 0.157%); settings: at 0.5 µg/mL
Saccharomyces cerevisiae [7] = assay: Antifungal activity against Saccharomyces cerevisiae BY4741 harboring human CYP51 by broth microdilution method; outline: as §1
Saccharomyces cerevisiae [8] = assay: Antifungal activity against Saccharomyces cerevisiae BY4741 harboring human CYP51 assessed as growth rate at 1 ug/ml (reference value: 0.157%); settings: at 1 µg/mL
Saccharomyces cerevisiae [9] = assay: Antifungal activity against Saccharomyces cerevisiae BY4741 harboring human CYP51 assessed as accumulation of 14-alpha-methylergosta-8,24(28)-dien-3beta-6alpha-diol at 16 ug/ml
Saccharomyces cerevisiae [10] = assay: Antifungal activity against Saccharomyces cerevisiae BY4741 assessed as growth rate at 8 ug/ml (reference value: 0.144%)
Saccharomyces cerevisiae [11] = assay: Antifungal activity against Saccharomyces cerevisiae BY4741 assessed as growth rate at 16 ug/ml (reference value: 0.144%)
Saccharomyces cerevisiae [12] = assay: Antifungal activity against Saccharomyces cerevisiae BY4741 harboring human CYP51 assessed as growth rate at 16 ug/ml (reference value: 0.157%); settings: at 16 µg/mL
Saccharomyces cerevisiae [13] = assay: Antifungal activity against Saccharomyces cerevisiae BY4741 harboring human CYP51 assessed as growth rate at 8 ug/ml (reference value: 0.157%); settings: at 8 µg/mL
Saccharomyces cerevisiae [14] = assay: Antifungal activity against Saccharomyces cerevisiae BY4741 harboring human CYP51 assessed as accumulation of ergosterol at 16 ug/ml (reference value: 54+/- 0.82 %)
Saccharomyces cerevisiae [15] = assay: Antifungal activity against Saccharomyces cerevisiae BY4741 harboring human CYP51 assessed as accumulation of lanosterol at 16 ug/ml (reference value: 23+/- 1.08 %)
Saccharomyces cerevisiae [16] = assay: Antifungal activity against wild-type Saccharomyces cerevisiae BY4741 assessed as accumulation of lanosterol at 16 ug/ml (reference value: 17+/- 1.22 %)
Saccharomyces cerevisiae [17] = assay: Antifungal activity against wild-type Saccharomyces cerevisiae BY4741 assessed as accumulation of 14-alpha-methylergosta-8,24(28)-dien-3beta-6alpha-diol at 16 ug/ml
Saccharomyces cerevisiae [18] = assay: Antifungal activity against Saccharomyces cerevisiae BY4741 harboring human CYP51 assessed as accumulation of 14-alpha-methylergosta-8,24(28)-dien-3beta-6alpha-diol at 8 ug/ml
Saccharomyces cerevisiae [19] = assay: Antifungal activity against Saccharomyces cerevisiae BY4741 harboring human CYP51 assessed as growth rate at 4 ug/ml (reference value: 0.157%); settings: at 4 µg/mL
Saccharomyces cerevisiae [20] = assay: Antifungal activity against Saccharomyces cerevisiae BY4741 assessed as growth rate at 4 ug/ml (reference value: 0.144%)
Saccharomyces cerevisiae [21] = assay: Antifungal activity against wild-type Saccharomyces cerevisiae BY4741 assessed as accumulation of lanosterol at 8 ug/ml (reference value: 17+/- 1.22 %)
Saccharomyces cerevisiae [22] = assay: Antifungal activity against wild-type Saccharomyces cerevisiae BY4741 assessed as accumulation of 14-alpha-methylergosta-8,24(28)-dien-3beta-6alpha-diol at 8 ug/ml
Saccharomyces cerevisiae [23] = assay: Antifungal activity against wild-type Saccharomyces cerevisiae BY4741 assessed as accumulation of ergosterol at 8 ug/ml (reference value: 57+/- 1.00 %)
Saccharomyces cerevisiae [24] = assay: Antifungal activity against Saccharomyces cerevisiae BY4741 harboring human CYP51 assessed as accumulation of ergosterol at 8 ug/ml (reference value: 54+/- 0.82 %)
Saccharomyces cerevisiae [25] = assay: Antifungal activity against Saccharomyces cerevisiae BY4741 harboring human CYP51 assessed as accumulation of 14-alpha-methylergosta-8,24(28)-dien-3beta-6alpha-diol at 4 ug/ml
Saccharomyces cerevisiae [26] = assay: Antifungal activity against wild-type Saccharomyces cerevisiae BY4741 assessed as accumulation of ergosterol at 4 ug/ml (reference value: 57+/- 1.00 %)
Saccharomyces cerevisiae [27] = assay: Antifungal activity against wild-type Saccharomyces cerevisiae BY4741 assessed as accumulation of 14-alpha-methylergosta-8,24(28)-dien-3beta-6alpha-diol at 4 ug/ml
Saccharomyces cerevisiae [28] = assay: Antifungal activity against Saccharomyces cerevisiae BY4741 harboring human CYP51 assessed as accumulation of lanosterol at 4 ug/ml (reference value: 23+/- 1.08 %)
Saccharomyces cerevisiae [29] = assay: Antifungal activity against Saccharomyces cerevisiae BY4741 harboring human CYP51 assessed as accumulation of ergosterol at 4 ug/ml (reference value: 54+/- 0.82 %)
Saccharomyces cerevisiae [30] = assay: Antifungal activity against wild-type Saccharomyces cerevisiae BY4741 assessed as accumulation of lanosterol at 4 ug/ml (reference value: 17+/- 1.22 %)
Saccharomyces cerevisiae [31] = assay: Antifungal activity against Saccharomyces cerevisiae BY4741 assessed as growth rate at 0.125 ug/ml (reference value: 0.144%)
Saccharomyces cerevisiae [32] = assay: Antifungal activity against wild-type Saccharomyces cerevisiae BY4741 assessed as accumulation of ergosterol at 0.25 ug/ml (reference value: 57+/- 1.00 %)
Saccharomyces cerevisiae [33] = assay: Antifungal activity against Saccharomyces cerevisiae BY4741 harboring human CYP51 assessed as accumulation of 14-alpha-methylergosta-8,24(28)-dien-3beta-6alpha-diol at 0.25 ug/ml
Saccharomyces cerevisiae [34] = assay: Antifungal activity against wild-type Saccharomyces cerevisiae BY4741 assessed as accumulation of 14-alpha-methylergosta-8,24(28)-dien-3beta-6alpha-diol at 0.25 ug/ml
Saccharomyces cerevisiae [35] = assay: Antifungal activity against wild-type Saccharomyces cerevisiae BY4741 assessed as accumulation of lanosterol at 0.25 ug/ml (reference value: 17+/- 1.22 %)
Saccharomyces cerevisiae [36] = assay: Antifungal activity against Saccharomyces cerevisiae BY4741 harboring human CYP51 assessed as growth rate at 0.125 ug/ml (reference value: 0.157%); settings: at 0.125 µg/mL
Saccharomyces cerevisiae [37] = assay: Antifungal activity against Saccharomyces cerevisiae BY4741 harboring human CYP51 assessed as accumulation of lanosterol at 0.25 ug/ml (reference value: 23+/- 1.08 %)
Saccharomyces cerevisiae [38] = assay: Antifungal activity against Saccharomyces cerevisiae BY4741 harboring human CYP51 assessed as accumulation of ergosterol at 0.25 ug/ml (reference value: 54+/- 0.82 %)
Saccharomyces cerevisiae [39] = assay: Antifungal activity against Saccharomyces cerevisiae BY4741 assessed as growth rate at 0.25 ug/ml (reference value: 0.144%)
Saccharomyces cerevisiae [40] = assay: Antifungal activity against Saccharomyces cerevisiae BY4741 harboring human CYP51 assessed as growth rate at 0.25 ug/ml (reference value: 0.157%); settings: at 0.25 µg/mL

SMILES | Activity (Saccharomyces cerevisiae [1]) | Activity (Saccharomyces cerevisiae [2]) | Activity (Saccharomyces cerevisiae [3]) | MIC (Saccharomyces cerevisiae [4]) | Activity (Saccharomyces cerevisiae [5]) | Activity (Saccharomyces cerevisiae [6]) | MIC (Saccharomyces cerevisiae [7]) | Activity (Saccharomyces cerevisiae [8]) | Activity (Saccharomyces cerevisiae [10]) | Activity (Saccharomyces cerevisiae [11]) | Activity (Saccharomyces cerevisiae [12]) | Activity (Saccharomyces cerevisiae [13]) | Activity (Saccharomyces cerevisiae [19]) | Activity (Saccharomyces cerevisiae [20]) | also measured
Clc1ccccc1C(c1ccccc1)(c1ccccc1)n1ccnc1 [CLOTRIMAZOLE] | 0.11% | 0.169% | 0.123% | 8 µg/mL (≈ 23.2 µM) | 0.088% | 0.162% | 8 µg/mL (≈ 23.2 µM) | 0.173% | – | – | – | – | – | – | –
Clc1ccc(COC(Cn2ccnc2)c2ccc(Cl)cc2Cl)cc1 (stereo not drawn) [ECONAZOLE] | – | – | 0.084% | 8 µg/mL (≈ 21 µM) | – | – | 8 µg/mL (≈ 21 µM) | 0.157% | – | – | – | – | – | – | –
OC(Cn1cncn1)(Cn1cncn1)c1ccc(F)cc1F [FLUCONAZOLE] | – | – | – | 8 µg/mL (≈ 26.1 µM) | – | – | > 128 µg/mL | – | 0.036% | 0.03% | 0.171% | 0.16% | – | – | Activity (Saccharomyces cerevisiae [9]): 6%; Activity (Saccharomyces cerevisiae [14]): 46%; Activity (Saccharomyces cerevisiae [15]): 24%; Activity (Saccharomyces cerevisiae [16]): 42%; Activity (Saccharomyces cerevisiae [17]): 29%
CCC(C)n1ncn(-c2ccc(N3CCN(c4ccc(OCC5COC(Cn6cncn6)(c6ccc(Cl)cc6Cl)O5)cc4)CC3)cc2)c1=O (stereo not drawn) [ITRACONAZOLE] | 0.042% | 0.17% | 0.042% | 1 µg/mL (≈ 1.42 µM) | 0.044% | 0.166% | > 128 µg/mL | 0.176% | 0.036% | 0.035% | 0.136% | 0.164% | 0.136% | 0.039% | Activity (Saccharomyces cerevisiae [18]): 5%; Activity (Saccharomyces cerevisiae [21]): 42%; Activity (Saccharomyces cerevisiae [22]): 24%; Activity (Saccharomyces cerevisiae [23]): 6%; Activity (Saccharomyces cerevisiae [24]): 52%
CC(=O)N1CCN(c2ccc(OCC3COC(Cn4ccnc4)(c4ccc(Cl)cc4Cl)O3)cc2)CC1 (stereo not drawn) [KETOCONAZOLE] | – | 0.188% | – | 1 µg/mL (≈ 1.88 µM) | 0.088% | – | 8 µg/mL (≈ 15.1 µM) | – | 0.039% | – | – | 0.119% | 0.204% | 0.06% | Activity (Saccharomyces cerevisiae [25]): 7%; Activity (Saccharomyces cerevisiae [26]): 12%; Activity (Saccharomyces cerevisiae [27]): 19%; Activity (Saccharomyces cerevisiae [28]): 27%; Activity (Saccharomyces cerevisiae [29]): 51%; Activity (Saccharomyces cerevisiae [30]): 35%
Clc1ccc(COC(Cn2ccnc2)c2ccc(Cl)cc2Cl)c(Cl)c1 (stereo not drawn) [MICONAZOLE] | 0.024% | 0.167% | 0.034% | 8 µg/mL (≈ 19.2 µM) | 0.023% | 0.174% | 8 µg/mL (≈ 19.2 µM) | 0.141% | – | – | – | – | – | – | –
C[C@@H](c1ncncc1F)[C@](O)(Cn1cncn1)c1ccc(F)cc1F [VORICONAZOLE] | 0.046% | 0.154% | 0.039% | 0.125 µg/mL (≈ 0.358 µM) | 0.051% | 0.153% | > 128 µg/mL | 0.156% | 0.043% | 0.039% | 0.159% | 0.168% | 0.154% | 0.043% | Activity (Saccharomyces cerevisiae [31]): 0.057%; Activity (Saccharomyces cerevisiae [32]): 10%; Activity (Saccharomyces cerevisiae [33]): 4%; Activity (Saccharomyces cerevisiae [34]): 24%; Activity (Saccharomyces cerevisiae [35]): 35%; Activity (Saccharomyces cerevisiae [36]): 0.157%; Activity (Saccharomyces cerevisiae [37]): 27%; Activity (Saccharomyces cerevisiae [38]): 49%; Activity (Saccharomyces cerevisiae [39]): 0.046%; Activity (Saccharomyces cerevisiae [40]): 0.159%
